The values below come from ChEMBL document CHEMBL2331169, “Search for α3β₂/₃γ2 subtype selective ligands that are stable on human liver microsomes” (Bioorg Med Chem, 2013).

Calls of active or inactive are those of the source. No cut-off for these calls is given here.

Data set [1] has as its target T1, GABA A receptor alpha-5/beta-3/gamma-2 (Rattus norvegicus) (UniProt P18508+P19969+P63079). In words: Agonist activity at rat GABAA alpha5beta3gamma2 receptor expressed in Xenopus oocytes assessed as stimulation of GABA-induced chloride current at 1 uM incubated 30 secs prior to GABA induction measured after 15 mins by two-electrode voltage clamp assay relative to control. Format: cell-based. Particulars: Oocyte. The procedure, abridged:
(§1)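 Rat GABAA β3 and γ2 cDNAs plus α1, α2, α3 or α5 cDNA injected into Xenopus oocytes; follicle layers removed 36 h later. Two-electrode recording with […]-filled electrodes; oocytes perfused with Ringer (90 mM NaCl, 5 mM HEPES pH 7.4, 1 mM MgCl2, KCl, CaCl2) switched to GABA at EC3 with drug (0.1% DMSO final). Mean ± SEM, 3–4 oocytes, ≥2 batches.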
For orientation: Two-electrode voltage clamp holds a large cell at a set potential and records current.

In data set [2] the target is T1, GABA A receptor alpha-5/beta-3/gamma-2 (Rattus norvegicus). Description: Agonist activity at rat GABAA alpha5beta3gamma2 receptor expressed in Xenopus oocytes assessed as stimulation of GABA-induced chloride current at 100 nM incubated 30 secs prior to GABA induction measured after 15 mins by two-electrode voltage clamp assay relative to control. As to conditions: Oocyte. Format: cell-based. The procedure, abridged: as §1

In data set [3] the target is Gamma-aminobutyric acid receptor subunit alpha-3 (Rattus norvegicus) (UniProt P20236). In words: Agonist activity at rat GABAA alpha3beta3gamma2 receptor expressed in Xenopus oocytes assessed as stimulation of GABA-induced chloride current at 1 uM incubated 30 secs prior to GABA induction measured after 15 mins by two-electrode voltage clamp assay relative to control. Particulars: Oocyte. Format: cell-based. The procedure, abridged:
as §1

Data set [4] shares this target. In words: Agonist activity at rat GABAA alpha3beta3gamma2 receptor expressed in Xenopus oocytes assessed as stimulation of GABA-induced chloride current at 100 nM incubated 30 secs prior to GABA induction measured after 15 mins by two-electrode voltage clamp assay relative to control. Type of data set: cell-based. Particulars: Oocyte. In a few lines:
as §1

For data set [5], the target named is T2, GABA A receptor alpha-2/beta-2/gamma-2 (Rattus norvegicus) (UniProt P18508+P23576+P63138). In words: Agonist activity at rat GABAA alpha2beta3gamma2 receptor expressed in Xenopus oocytes assessed as stimulation of GABA-induced chloride current at 1 uM incubated 30 secs prior to GABA induction measured after 15 mins by two-electrode voltage clamp assay relative to control. Type of data set: cell-based. As to conditions: Oocyte. The procedure, abridged: as §1

Data set [6] concerns the target T2, GABA A receptor alpha-2/beta-2/gamma-2 (Rattus norvegicus). Description: Agonist activity at rat GABAA alpha2beta3gamma2 receptor expressed in Xenopus oocytes assessed as stimulation of GABA-induced chloride current at 100 nM incubated 30 secs prior to GABA induction measured after 15 mins by two-electrode voltage clamp assay relative to control. As to conditions: Oocyte. Type of data set: cell-based. The procedure, abridged:
as §1

The target in data set [7] is T3, GABA-A receptor; alpha-1/beta-2/gamma-2 (Rattus norvegicus) (UniProt P18508+P62813+P63138). In words: Agonist activity at rat GABAA alpha1beta3gamma2 receptor expressed in Xenopus oocytes assessed as stimulation of GABA-induced chloride current at 1 uM incubated 30 secs prior to GABA induction measured after 15 mins by two-electrode voltage clamp assay relative to control. Type of data set: cell-based. As to conditions: Oocyte. The procedure, abridged:
as §1

Data set [8] has as its target T3, GABA-A receptor; alpha-1/beta-2/gamma-2 (Rattus norvegicus). Description: Agonist activity at rat GABAA alpha1beta3gamma2 receptor expressed in Xenopus oocytes assessed as stimulation of GABA-induced chloride current at 100 nM incubated 30 secs prior to GABA induction measured after 15 mins by two-electrode voltage clamp assay relative to control. Format: cell-based. As to conditions: Oocyte. The procedure, abridged:
as §1

Data set [9] in a line: Metabolic stability in heat inactivated human liver microsomes assessed as compound remaining at 10 uM measured at 60 mins by LC-MS/MS analysis relative to control. Format: ADME, Microsome. As to conditions: read-out: Stability. The procedure, abridged:
(§2)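 Control incubation with heat-inactivated human liver microsomes (0.5 mg protein/ml) in 100 mM phosphate pH 7.4, 37 °C, sampled at 0 and 60 min. Samples quenched in acetonitrile with internal standard and analysed by LC-MS/MS. Percent remaining is the peak-area ratio relative to 0 min ×100; duplicates.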
A general note: Liver microsomes are vesicles of endoplasmic reticulum, rich in cytochrome P450 enzymes.

Data set [10] in a line: Metabolic stability in human liver microsomes assessed as compound remaining at 10 uM measured at 60 mins by LC-MS/MS analysis relative to control. Format: ADME, Microsome. As to conditions: read-out: Stability. In a few lines:
(§3)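 Pooled human liver microsomes (150 donors, 0.5 mg protein/ml) with 2.5 mM NADPH and 3.3 mM MgCl2 in 100 mM phosphate pH 7.4, 0.1% DMSO final, 37 °C, reaction started with microsomes. Aliquots quenched in cold acetonitrile with internal standard; LC-MS/MS in positive-ion ESI MRM mode. Percent remaining is analyte/internal-standard peak-area ratio versus 0 min ×100; duplicates.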

Data set [11] can be described thus: Metabolic stability in human liver microsomes assessed as compound remaining at 10 uM measured at 30 mins by LC-MS/MS analysis relative to control. Format: ADME, Microsome. Particulars: read-out: Stability. In a few lines: as §3
Data set [12] is described as follows: Metabolic stability in human liver microsomes assessed as compound remaining at 10 uM measured at 15 mins by LC-MS/MS analysis relative to control. As to conditions: read-out: Stability. Type of data set: ADME, Microsome. The procedure, abridged:
as §3

Data set [13] in a line: (§4) Metabolic stability in heat inactivated human liver microsomes assessed as compound remaining at 1 uM measured at 60 mins by LC-MS/MS analysis relative to control. As to conditions: heat-inactivated liver microsomes, read-out: Stability. Format: ADME, Microsome. The procedure, abridged:
as §2

A short description of data set [14]: (§5) Metabolic stability in human liver microsomes assessed as compound remaining at 1 uM measured at 60 mins by LC-MS/MS analysis relative to control. Type of data set: ADME, Microsome. As to conditions: liver microsomes, read-out: Stability. In a few lines: as §3
The nature of data set [15]: (§6) Metabolic stability in human liver microsomes assessed as compound remaining at 1 uM measured at 30 mins by LC-MS/MS analysis relative to control. Format: ADME, Microsome. Particulars: liver microsomes, read-out: Stability. The procedure, abridged:
as §3

Data set [16] can be described thus: Metabolic stability in human liver microsomes assessed as compound remaining at 1 uM measured at 15 mins by LC-MS/MS analysis relative to control. Type of data set: ADME, Microsome. As to conditions: read-out: Stability. The procedure, abridged:
as §3

Data set [17] has as its system Liver microsomes. The data set is described as §5. Format: ADME, Microsome. As to conditions: microsomes, 1 h, 1 µM. The procedure, abridged:
as §3

The test system of data set [18] is Liver microsomes. Described as §6. Format: ADME, Microsome. As to conditions: microsomes, 0.5 h, 1 µM. In a few lines: as §3
The subject of data set [19] is Rattus norvegicus. In words: Sedative activity in rat assessed as reduction of D-amphetamine sulfate-induced locomotion at 3 mg/kg, ip administered 20 mins prior to testing measured for 90 mins relative to vehicle-treated control. Also on record: dose 3 mg/kg. Format: functional, organism-based. In a few lines: (§7)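 Rats kept ≥10 days on a reversed light/dark cycle. Drug or saline (2 ml/kg) given i.p. 20 min before an open-field arena; spontaneous x–y locomotion recorded 30 min by beam breaks. D-amphetamine sulfate 0.5 mg/kg i.p. then given, and locomotion recorded a further 90 min.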

The test system of data set [20] is Rattus norvegicus. Description: Anxiolytic activity in rat assessed as increase in time spent in lighted area at 3 mg/kg, ip administered 20 mins prior to testing measured for 30 mins by light/dark cycle test relative to vehicle-treated control. Also on record: dose 3 mg/kg. Type of data set: functional, organism-based.
The subject of data set [21] is Rattus norvegicus. Description: Sedative activity in rat assessed as reduction of D-amphetamine sulfate-induced locomotion at 10 to 100 mg/kg, ip administered 20 mins prior to testing measured for 90 mins relative to vehicle-treated control. Format: functional, organism-based. The procedure, abridged: as §7
Data set [22] relates to Rattus norvegicus. In words: Anxiolytic activity in rat assessed as increase in time spent in lighted area at 10 to 100 mg/kg, ip administered 20 mins prior to testing measured for 30 mins by light/dark cycle test relative to vehicle-treated control. Format: functional, organism-based.
For data set [23], the system named is Liver microsomes. The data set is described as §4. Format: ADME, Microsome. Particulars: microsomes, 1 h, 1 µM. The procedure, abridged: as §2

Gamma-aminobutyric acid receptor subunit alpha-3 (Rattus norvegicus), sequence (P20236 whole entry): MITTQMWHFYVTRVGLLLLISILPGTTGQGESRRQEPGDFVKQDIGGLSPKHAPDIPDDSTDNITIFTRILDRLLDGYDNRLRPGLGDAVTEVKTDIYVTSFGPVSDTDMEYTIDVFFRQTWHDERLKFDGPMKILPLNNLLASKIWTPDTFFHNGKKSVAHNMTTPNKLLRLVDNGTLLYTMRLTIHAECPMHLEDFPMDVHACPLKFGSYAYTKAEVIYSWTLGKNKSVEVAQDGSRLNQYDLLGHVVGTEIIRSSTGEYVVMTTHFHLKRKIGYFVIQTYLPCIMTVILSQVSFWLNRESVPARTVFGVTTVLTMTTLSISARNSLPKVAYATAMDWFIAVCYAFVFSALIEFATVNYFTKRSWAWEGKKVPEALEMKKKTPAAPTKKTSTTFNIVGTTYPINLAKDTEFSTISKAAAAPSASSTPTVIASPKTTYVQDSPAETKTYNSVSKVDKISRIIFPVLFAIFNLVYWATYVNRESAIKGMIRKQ

Take `C#Cc1ccc2c(c1)C(c1ccccn1)=NCc1c(-c3nc(C(C)C)no3)ncn1-2`: the Activity is 252% in [1]; 130% in [2]; 375% in data set [3]; 143% in data set [4]; 236% in [5]; 139% in [6]. Besides, the results for the Activity in data set [7] and in data set [8] were 178% and 117%, respectively. In addition, the remaining at 1 h, 10 µM came to 91.7% in [9] and 95.1% in data set [10]. The remaining at 0.5 h, 10 µM in [11] was 99.3%. Besides, in data set [12], the remaining at 0.25 h, 10 µM is 106%. The remaining at 1 h, 1 µM in [13] came to 113%; in data set [14], 89.5%. Also, the remaining at 0.5 h, 1 µM in data set [15] was 98.7%. For the same compound, the remaining at 0.25 h, 1 µM in data set [16] stood at 97.8%.

`C#Cc1ccc2c(c1)C(c1ccccn1)=NCc1c(C(=O)NC)ncn1-2`: the Activity is 182% in [1]; 122% in [2]; 376% in data set [3]; 163% in data set [4]; 226% in data set [5]; 140% in data set [6]. Further, the values for the Activity in data set [7] and in data set [8] were 171% and 117%, respectively. The remaining at 1 h, 10 µM in data set [9] and in data set [10] was 110% throughout. Also, the remaining at 0.5 h, 10 µM in data set [11] was found to be 106%. The remaining at 0.25 h, 10 µM in data set [12] was found to be 104%. For the same compound, the remaining at 1 h, 1 µM in [13] is 110%. The Stability was 136.4% in the data set on Liver microsomes [17] and 126% with Liver microsomes [18]. Besides, in data set [16], the remaining at 0.25 h, 1 µM is 109%.

`C#Cc1ccc2c(c1)C(c1ccccc1F)=NCc1c(-c3nc(C(C)C)no3)ncn1-2`: the Activity in [1] turned out to be 331%; in data set [2] it was 239%; in [3] it was 460%; in [4], 226%; in [5] it was 225%; in [6] it was 154%. In addition, the Activity in data set [7] is 234%; in data set [8], 140%.

On to `CN1C(=O)CN=C(c2ccccc2)c2cc(Cl)ccc21`, for which the outcome in the data set on Rattus norvegicus [19] and in the data set with Rattus norvegicus [20] was Active.

With `C#Cc1ccc2c(c1)C(c1ccccc1F)=NCc1c(C(=O)NC)ncn1-2`, the Activity turned out to be 361% in data set [1]; 326% in data set [2]; 485% in data set [3]; 349% in [4]; 287% in [5]; 241% in data set [6]. The Activity in data set [7] was 201%; in [8], 152%. For the same compound, the remaining at 1 h, 10 µM in data set [9] stood at 108%; in data set [10] it was 103%. Besides, the remaining at 0.5 h, 10 µM in data set [11] amounted to 103%. In [12], the remaining at 0.25 h, 10 µM came to 96.8%. The remaining at 1 h, 1 µM in [13] turned out to be 116%; in data set [14], 92.3%. The remaining at 0.5 h, 1 µM in data set [15] was 95.9%. Moreover, the remaining at 0.25 h, 1 µM in data set [16] was 97.3%.

For `C#Cc1ccc2c(c1)C(c1ccccc1)=NCc1c(C(=O)NC)ncn1-2`, the Activity was 307% in data set [1]; 257% in [2]; 831% in data set [3]; 412% in data set [4]; 287% in data set [5]; 211% in [6]. For the same compound, the figures for the Activity in data set [7] and in data set [8] were 192% and 132%, respectively. Besides, the remaining at 1 h, 10 µM stood at 114% in data set [9] and 82.8% in data set [10]. Further, in data set [11], the remaining at 0.5 h, 10 µM is 104%. Also, the remaining at 0.25 h, 10 µM in [12] was 107%. Moreover, the remaining at 1 h, 1 µM in [13] was 114%; in [14], 5.2%. Besides, the remaining at 0.5 h, 1 µM in data set [15] is 37.5%. Also, the remaining at 0.25 h, 1 µM in data set [16] stood at 87.3%.

In the case of `C#Cc1ccc2c(c1)C(c1ccccc1)=NCc1c(-c3nc(C(C)C)no3)ncn1-2`, the result in the data set on Rattus norvegicus [21] was inactive. The outcome in the data set with Rattus norvegicus [22] was Active. In addition, the Activity was 291% in [1]; 175% in data set [2]; 381% in [3]; 195% in data set [4]; 281% in data set [5]; 160% in data set [6]. Also, the Activity is 150% in data set [7] and 107% in data set [8]. The remaining at 1 h, 10 µM worked out at 119% in data set [9] and 96.6% in [10]. Also, the remaining at 0.5 h, 10 µM in [11] is 108%. Further, in data set [12], the remaining at 0.25 h, 10 µM is 109%. The Stability with Liver microsomes [23] was found to be 137.5%. Also, the remaining at 1 h, 1 µM in data set [14] was 90.8%. For the same compound, the remaining at 0.5 h, 1 µM in [15] was determined as 110%. Besides, the remaining at 0.25 h, 1 µM in data set [16] was 100%.
